Assay results taken from ChEMBL document CHEMBL1144383, “A new development of matrix metalloproteinase inhibitors: twin hydroxamic acids as potent inhibitors of MMPs” (Bioorg Med Chem Lett, 2005).

Assays:
[1] = target: Matrix metalloproteinase-9 (Homo sapiens, UniProt P14780); test: Inhibition of Matrix metalloprotease-9 in MMPi assay
Interstitial collagenase = target: T1, Interstitial collagenase (Homo sapiens, UniProt P03956); test: Inhibition of Matrix metalloprotease-1 in MMPi assay
T1 sequence (P03956 whole entry): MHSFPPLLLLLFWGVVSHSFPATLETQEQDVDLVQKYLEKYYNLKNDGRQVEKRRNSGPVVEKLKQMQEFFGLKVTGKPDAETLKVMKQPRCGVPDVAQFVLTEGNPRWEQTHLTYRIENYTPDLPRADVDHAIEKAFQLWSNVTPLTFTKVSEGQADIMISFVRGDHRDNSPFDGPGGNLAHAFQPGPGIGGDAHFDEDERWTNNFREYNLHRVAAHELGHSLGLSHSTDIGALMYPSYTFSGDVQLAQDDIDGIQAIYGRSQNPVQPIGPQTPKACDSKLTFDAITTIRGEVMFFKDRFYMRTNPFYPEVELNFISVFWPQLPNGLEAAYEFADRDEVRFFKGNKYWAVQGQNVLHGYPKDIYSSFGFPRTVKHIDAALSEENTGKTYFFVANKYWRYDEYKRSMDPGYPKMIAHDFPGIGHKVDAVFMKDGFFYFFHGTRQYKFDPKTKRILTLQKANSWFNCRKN

[2] = target: Matrix metalloproteinase-14 (Homo sapiens, UniProt P50281); test: Inhibition of Matrix metalloprotease-14 in MMPi assay
[3] = target: 72 kDa type IV collagenase (Homo sapiens, UniProt P08253); test: Inhibition of Matrix metalloprotease-2 in MMPi assay
72 kDa type IV collagenase, sequence (P08253 whole entry): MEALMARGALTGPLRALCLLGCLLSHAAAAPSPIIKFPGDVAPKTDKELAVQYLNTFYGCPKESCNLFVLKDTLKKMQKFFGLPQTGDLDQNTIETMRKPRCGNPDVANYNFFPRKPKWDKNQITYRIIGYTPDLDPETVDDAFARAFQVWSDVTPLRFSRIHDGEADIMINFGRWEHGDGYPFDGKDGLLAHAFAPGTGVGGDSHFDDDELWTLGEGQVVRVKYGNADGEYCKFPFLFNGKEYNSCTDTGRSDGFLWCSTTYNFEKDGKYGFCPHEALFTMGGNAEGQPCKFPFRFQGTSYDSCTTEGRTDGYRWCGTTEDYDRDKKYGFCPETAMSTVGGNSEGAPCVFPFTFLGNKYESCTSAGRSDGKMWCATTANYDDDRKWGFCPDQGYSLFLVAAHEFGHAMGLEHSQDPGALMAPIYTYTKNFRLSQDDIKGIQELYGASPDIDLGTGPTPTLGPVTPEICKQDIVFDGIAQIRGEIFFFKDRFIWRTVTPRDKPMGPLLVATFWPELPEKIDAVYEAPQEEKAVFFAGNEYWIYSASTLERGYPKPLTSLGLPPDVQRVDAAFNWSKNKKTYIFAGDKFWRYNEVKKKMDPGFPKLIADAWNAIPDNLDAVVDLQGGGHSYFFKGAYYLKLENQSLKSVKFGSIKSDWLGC

HT-1080 [4] = test: Cytotoxicity as percentage of dead cells at 5 uM using Trypan Blue test on HT1080 cells; type: functional, Homo sapiens
Outline: (§1)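 HT1080 cells stably transfected to overexpress MT1-MMP, seeded at 10⁵ cells/well and kept overnight at 37 °C. Washed free of serum, then given serum-free DMEM with insulin, transferrin and selenium. Compound added at 0, 1, 5 or 10 (micromolar) to duplicate wells for 24 h. Trypsinized cells mixed 1:1 with 0.4% trypan blue for 5 min. Blue-stained and total cells counted on haemocytometer upper and lower grids. % dead = mean of duplicates minus untreated wells.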

[5] = system: Matrix metalloproteinase-14; test: Inhibition of Matrix metalloprotease-14 in MMPi assay
HT-1080 [6] = test: Cytotoxicity as percentage of dead cells at 10 uM using Trypan Blue test on HT1080 cells; type: functional, Homo sapiens; outline: as §1
HT-1080 [7] = test: Cytotoxicity as percentage of dead cells at 1 uM using Trypan Blue test on HT1080 cells; type: functional, Homo sapiens; outline: as §1

Matrix metalloproteinase-9, sequence (P14780 whole entry): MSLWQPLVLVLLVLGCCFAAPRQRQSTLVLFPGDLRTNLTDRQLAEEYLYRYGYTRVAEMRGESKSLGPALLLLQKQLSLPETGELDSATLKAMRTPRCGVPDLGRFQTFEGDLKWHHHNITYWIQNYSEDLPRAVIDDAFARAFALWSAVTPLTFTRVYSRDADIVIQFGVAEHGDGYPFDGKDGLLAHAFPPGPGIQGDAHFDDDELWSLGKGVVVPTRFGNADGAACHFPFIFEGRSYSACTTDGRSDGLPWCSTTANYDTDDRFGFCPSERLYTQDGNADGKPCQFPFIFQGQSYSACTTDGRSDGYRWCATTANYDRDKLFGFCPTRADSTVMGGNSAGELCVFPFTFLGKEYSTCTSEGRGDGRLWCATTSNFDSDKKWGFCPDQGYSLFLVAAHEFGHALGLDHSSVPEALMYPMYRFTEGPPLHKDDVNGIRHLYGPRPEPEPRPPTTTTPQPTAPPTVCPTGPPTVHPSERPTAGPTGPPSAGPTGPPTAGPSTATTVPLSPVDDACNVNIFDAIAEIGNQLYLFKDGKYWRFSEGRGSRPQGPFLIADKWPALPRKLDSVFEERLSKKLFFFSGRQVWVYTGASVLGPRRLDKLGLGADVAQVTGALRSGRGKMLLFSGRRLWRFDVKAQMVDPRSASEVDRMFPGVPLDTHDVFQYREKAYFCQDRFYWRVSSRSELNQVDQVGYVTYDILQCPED

IC50 [1] [nM] | IC50 [2] [nM] | IC50 [3] [nM] | SMILES | IC50 (Interstitial collagenase) [nM] | Dead cells (HT-1080 [4]) [%] | IC50 [5] [nM] | Dead cells (HT-1080 [6]) [%] | Dead cells (HT-1080 [7]) [%]
983 | 1490 | 197 | CC(C)ON([C@H](CCNC(=O)c1cccc(C(=O)NCC[C@H](C(=O)NO)N(OC(C)C)S(=O)(=O)c2ccc(-c3ccccc3)cc2)c1)C(=O)NO)S(=O)(=O)c1ccc(-c2ccccc2)cc1 | 10000 | – | – | – | –
– | – | – | CC(C)ON([C@H](CCNC(=O)OCc1ccccc1)C(=O)NO)S(=O)(=O)c1ccc(-c2ccccc2)cc1 | > 3000 | 20 | – | 35 | 4
> 30000 | – | > 1000 | CC(C)ON([C@H](CCNC(=O)c1cccc(C(=O)NCC[C@H](C(=O)O)N(OC(C)C)S(=O)(=O)c2ccc(-c3ccccc3)cc2)c1)C(=O)O)S(=O)(=O)c1ccc(-c2ccccc2)cc1 | – | – | – | – | –

SMILES | IC50 [1] [nM] | IC50 [2] [nM] | IC50 [3] [nM] | IC50 (Interstitial collagenase) [nM] | Dead cells (HT-1080 [4]) [%] | IC50 [5] [nM] | Dead cells (HT-1080 [6]) [%] | Dead cells (HT-1080 [7]) [%]
CC(C)ON([C@H](CCNC(=O)CCCNC(=O)c1cccc(C(=O)NCCCC(=O)NCC[C@H](C(=O)NO)N(OC(C)C)S(=O)(=O)c2ccc(-c3ccccc3)cc2)c1)C(=O)NO)S(=O)(=O)c1ccc(-c2ccccc2)cc1 | 8.3 | – | 9.8 | 397 | 5 | 34 | 10 | 0
